Experimental data as given in ChEMBL document CHEMBL5678805, “Intermittent administration of MEK inhibitor GDC-0973 plus PI3K inhibitor GDC-0941 triggers robust apoptosis and tumor growth inhibition” (Cancer Res, 2012).
Calls of active or inactive are those of the source. No cut-off for these calls is given here.

Experiments:
Hs 294T = assay: Antiproliferative activity against human Hs294T cells assessed reduction in cell viability incubated for 4 days in presence of 4-(2-(1H-indazol-4-yl)-6-((4-(methylsulfonyl)piperazin-1-yl)methyl)thieno[3,2-d]pyrimidin-4-yl)morpholine by celltiter-glo assay; type: functional; conditions: time 4 day
Procedure, shortened: (§1)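 4-day CellTiter-Glo viability read-out on melanoma lines, cells exposed to increasing concentrations of each inhibitor alone and in combination.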

NCI-H460 = assay: Antitumor activity against human NCI-H460 cells harboring KRAS Q61H/PIK3CA E545K/LKB1 Q37/CDKN2A mutant xenografted in mouse assessed as tumor growth inhibition at 2.5 mg/kg, po; type: functional; conditions: read-out: TGI
Procedure, shortened: (§2)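 Human tumor xenografts in mice were dosed orally at the indicated mg/kg. Tumor volume was measured with calipers as (L×W×W)/2. %TGI = 100 × [1 − (AUC treatment/d)/(AUC vehicle/d)], using the area under the fitted tumor-growth curve per day for each dose group relative to vehicle.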

NCI-H520 = assay: Antitumor activity against human NCI-H520 cells harboring TP53 W146 and CDKN2A G G45 mutant xenografted in mouse assessed as tumor growth inhibition at 5 mg/kg, po; type: functional; conditions: read-out: TGI; procedure, shortened: as §2
DLD-1 = assay: Antitumor activity against human DLD-1 cells xenografted in mouse assessed as tumor growth inhibition at 15 mg/kg, po administered once a day for 21 days in presence of 4-(2-(1H-indazol-4-yl)-6-((4-(methylsulfonyl)piperazin-1-yl)methyl)thieno[3,2-d]pyrimidin-4-yl)morpholine; type: functional; conditions: DLD-1, 504 h, time 21 day, read-out: TGI
Procedure, shortened: (§3)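 Human tumor xenografts in mice. Drugs given orally, as single agents or combined with the PI3K inhibitor. Schedules were daily (QD) or every third day (Q3D) over 21 days. Tumor volume was measured by caliper as (L×W×W)/2. %TGI = 100×[1 − AUC(treatment/d)/AUC(vehicle/d)] from fitted growth curves, with group means. Tumor lysates were immunoblotted for pS6.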

NCI-H2122 = assay: Antiproliferative activity against human NCI-H2122 cells assessed as reduction in cell viability incubated for 96 hrs in presence of 4-(2-(1H-indazol-4-yl)-6-((4-(methylsulfonyl)piperazin-1-yl)methyl)thieno[3,2-d]pyrimidin-4-yl)morpholine; type: functional, cell-based
A2058 [1] = assay: Antitumor activity against human A2058 cells harboring BRAF V600E/PTEN deletion mutant xenografted in mouse assessed as suppression of ERK phosphorylation at 15 mg/kg, po administered every third day for 21 days and measured after 72 hrs post dose by Western blot analysis; type: functional, organism-based; conditions: time 576.0 hrs
[2] = target: Serine/threonine-protein kinase Nek3 (Homo sapiens, UniProt P51956); assay: Inhibition of NEK3 (unknown origin)
Sequence of Serine/threonine-protein kinase Nek3 (P51956 whole entry): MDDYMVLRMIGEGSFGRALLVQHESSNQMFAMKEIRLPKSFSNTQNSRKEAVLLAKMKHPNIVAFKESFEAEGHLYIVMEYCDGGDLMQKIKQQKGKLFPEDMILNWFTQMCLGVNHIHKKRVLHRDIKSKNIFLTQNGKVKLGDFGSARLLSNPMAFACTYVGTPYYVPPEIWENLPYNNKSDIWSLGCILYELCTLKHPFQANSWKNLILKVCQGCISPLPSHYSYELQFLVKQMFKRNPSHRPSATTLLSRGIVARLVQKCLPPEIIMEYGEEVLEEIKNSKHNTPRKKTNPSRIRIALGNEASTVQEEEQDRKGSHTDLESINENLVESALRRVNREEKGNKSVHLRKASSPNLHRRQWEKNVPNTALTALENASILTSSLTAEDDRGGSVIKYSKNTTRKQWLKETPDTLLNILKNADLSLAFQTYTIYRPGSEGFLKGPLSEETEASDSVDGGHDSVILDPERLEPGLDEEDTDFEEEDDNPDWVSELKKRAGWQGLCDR

[3] = target: Serine/threonine-protein kinase B-raf (Homo sapiens, UniProt P15056); assay: Inhibition of BRAF (unknown origin)
Sequence of Serine/threonine-protein kinase B-raf (P15056 whole entry): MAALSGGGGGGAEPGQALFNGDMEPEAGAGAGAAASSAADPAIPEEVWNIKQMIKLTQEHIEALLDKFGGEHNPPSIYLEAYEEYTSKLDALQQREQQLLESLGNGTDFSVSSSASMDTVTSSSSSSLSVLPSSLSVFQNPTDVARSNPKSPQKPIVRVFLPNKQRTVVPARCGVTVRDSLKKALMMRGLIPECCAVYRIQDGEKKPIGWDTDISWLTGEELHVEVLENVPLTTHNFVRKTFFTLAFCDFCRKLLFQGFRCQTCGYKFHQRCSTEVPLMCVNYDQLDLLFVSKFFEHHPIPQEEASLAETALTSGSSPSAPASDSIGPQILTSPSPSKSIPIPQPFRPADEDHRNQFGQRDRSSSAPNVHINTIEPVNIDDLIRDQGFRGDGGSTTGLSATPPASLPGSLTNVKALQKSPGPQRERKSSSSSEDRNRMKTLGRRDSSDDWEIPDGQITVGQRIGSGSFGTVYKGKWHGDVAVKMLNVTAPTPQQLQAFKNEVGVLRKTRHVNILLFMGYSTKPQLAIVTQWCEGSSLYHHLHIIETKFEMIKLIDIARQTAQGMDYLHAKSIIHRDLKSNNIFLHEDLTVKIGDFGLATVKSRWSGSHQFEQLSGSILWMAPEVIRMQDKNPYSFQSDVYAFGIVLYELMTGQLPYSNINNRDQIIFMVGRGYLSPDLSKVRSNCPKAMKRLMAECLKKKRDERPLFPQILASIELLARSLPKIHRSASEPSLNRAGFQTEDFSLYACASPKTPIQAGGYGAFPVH

[4] = target: Mitogen-activated protein kinase kinase kinase 9 (Homo sapiens, UniProt P80192); assay: Inhibition of MLK1 (unknown origin)
[5] = target: Tyrosine-protein kinase ZAP-70 (Homo sapiens, UniProt P43403); assay: Inhibition of ZAP70 (unknown origin)
Sequence of Tyrosine-protein kinase ZAP-70 (P43403 whole entry): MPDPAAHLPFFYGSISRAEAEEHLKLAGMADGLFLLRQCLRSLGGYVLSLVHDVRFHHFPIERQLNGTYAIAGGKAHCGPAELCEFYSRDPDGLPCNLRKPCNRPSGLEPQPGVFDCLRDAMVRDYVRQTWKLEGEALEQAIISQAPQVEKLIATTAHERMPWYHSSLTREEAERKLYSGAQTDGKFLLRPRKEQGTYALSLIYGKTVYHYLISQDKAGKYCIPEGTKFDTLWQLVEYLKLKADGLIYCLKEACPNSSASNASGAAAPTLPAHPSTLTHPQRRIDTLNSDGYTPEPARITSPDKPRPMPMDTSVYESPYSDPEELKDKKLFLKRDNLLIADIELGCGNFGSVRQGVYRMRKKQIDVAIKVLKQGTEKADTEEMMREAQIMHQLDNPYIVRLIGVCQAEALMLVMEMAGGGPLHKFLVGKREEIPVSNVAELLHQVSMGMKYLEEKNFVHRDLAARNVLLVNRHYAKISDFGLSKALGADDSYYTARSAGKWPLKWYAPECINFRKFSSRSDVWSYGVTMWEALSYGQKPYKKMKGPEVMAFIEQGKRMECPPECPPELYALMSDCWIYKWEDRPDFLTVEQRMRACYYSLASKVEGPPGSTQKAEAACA

[6] = target: Dual specificity mitogen-activated protein kinase kinase 7 (Homo sapiens, UniProt O14733); assay: Inhibition of MKK7beta (unknown origin)
MeWo = assay: Antiproliferative activity against human MeWo cells assessed reduction in cell viability incubated for 4 days in presence of 4-(2-(1H-indazol-4-yl)-6-((4-(methylsulfonyl)piperazin-1-yl)methyl)thieno[3,2-d]pyrimidin-4-yl)morpholine by celltiter-glo assay; type: functional; conditions: time 4 day; procedure, shortened: as §1
A2058 [7] = assay: Antitumor activity against human A2058 cells xenografted in mouse assessed as decrease in pS6 level at 5 mg/kg, po administered for 4 days and measured after 2 hrs in presence of 4-(2-(1H-indazol-4-yl)-6-((4-(methylsulfonyl)piperazin-1-yl)methyl)thieno[3,2-d]pyrimidin-4-yl)morpholine; type: functional, organism-based; conditions: time 98.0 hrs
[8] = target: MAP kinase-activated protein kinase 2 (Homo sapiens, UniProt P49137); assay: Inhibition of MAPKAP2 (unknown origin)
Sequence of MAP kinase-activated protein kinase 2 (P49137 whole entry): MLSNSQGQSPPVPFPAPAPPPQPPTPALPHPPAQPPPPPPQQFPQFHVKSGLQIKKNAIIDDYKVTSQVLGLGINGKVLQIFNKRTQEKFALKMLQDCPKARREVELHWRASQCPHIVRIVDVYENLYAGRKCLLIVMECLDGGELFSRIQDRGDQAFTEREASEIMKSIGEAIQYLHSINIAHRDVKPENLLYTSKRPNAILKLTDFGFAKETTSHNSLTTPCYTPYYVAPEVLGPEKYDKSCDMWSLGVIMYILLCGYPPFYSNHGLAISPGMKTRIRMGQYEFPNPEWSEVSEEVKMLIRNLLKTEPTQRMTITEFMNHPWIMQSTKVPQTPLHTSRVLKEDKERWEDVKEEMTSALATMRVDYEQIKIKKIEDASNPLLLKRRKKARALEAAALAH

[9] = target: Platelet-derived growth factor receptor alpha (Homo sapiens, UniProt P16234); assay: Inhibition of PDGFRalpha (unknown origin)
Sequence of Platelet-derived growth factor receptor alpha (P16234 whole entry): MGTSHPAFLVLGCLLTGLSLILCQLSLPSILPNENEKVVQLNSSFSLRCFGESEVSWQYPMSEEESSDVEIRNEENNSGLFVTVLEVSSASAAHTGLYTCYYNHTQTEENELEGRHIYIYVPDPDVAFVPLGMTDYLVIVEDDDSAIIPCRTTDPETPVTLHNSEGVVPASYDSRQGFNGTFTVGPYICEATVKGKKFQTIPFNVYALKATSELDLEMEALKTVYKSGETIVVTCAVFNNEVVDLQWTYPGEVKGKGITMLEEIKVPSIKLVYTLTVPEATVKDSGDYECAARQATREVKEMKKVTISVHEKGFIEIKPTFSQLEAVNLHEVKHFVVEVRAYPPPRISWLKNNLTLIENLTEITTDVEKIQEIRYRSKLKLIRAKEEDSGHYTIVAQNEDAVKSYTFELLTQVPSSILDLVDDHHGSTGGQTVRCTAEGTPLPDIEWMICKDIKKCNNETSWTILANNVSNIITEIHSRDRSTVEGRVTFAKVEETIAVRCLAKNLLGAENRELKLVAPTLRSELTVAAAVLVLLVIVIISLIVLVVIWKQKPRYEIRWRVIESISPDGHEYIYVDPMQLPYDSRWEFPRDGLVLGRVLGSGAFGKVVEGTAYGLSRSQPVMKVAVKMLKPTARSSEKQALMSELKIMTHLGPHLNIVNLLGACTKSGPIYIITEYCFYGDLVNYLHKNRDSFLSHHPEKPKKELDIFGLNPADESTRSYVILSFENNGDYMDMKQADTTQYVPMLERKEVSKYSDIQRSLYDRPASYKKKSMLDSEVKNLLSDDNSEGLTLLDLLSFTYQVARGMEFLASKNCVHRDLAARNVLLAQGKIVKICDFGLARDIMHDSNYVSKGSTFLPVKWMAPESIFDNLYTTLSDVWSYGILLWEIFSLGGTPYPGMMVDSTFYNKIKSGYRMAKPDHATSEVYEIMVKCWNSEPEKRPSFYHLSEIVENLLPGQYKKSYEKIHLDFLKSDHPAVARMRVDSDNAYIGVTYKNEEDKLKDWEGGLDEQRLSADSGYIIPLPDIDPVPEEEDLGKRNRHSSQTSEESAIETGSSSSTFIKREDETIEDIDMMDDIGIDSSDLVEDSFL

[10] = target: Mitogen-activated protein kinase 8 (Homo sapiens, UniProt P45983); assay: Inhibition of JNK1 (unknown origin)
Sequence of Mitogen-activated protein kinase 8 (P45983 whole entry): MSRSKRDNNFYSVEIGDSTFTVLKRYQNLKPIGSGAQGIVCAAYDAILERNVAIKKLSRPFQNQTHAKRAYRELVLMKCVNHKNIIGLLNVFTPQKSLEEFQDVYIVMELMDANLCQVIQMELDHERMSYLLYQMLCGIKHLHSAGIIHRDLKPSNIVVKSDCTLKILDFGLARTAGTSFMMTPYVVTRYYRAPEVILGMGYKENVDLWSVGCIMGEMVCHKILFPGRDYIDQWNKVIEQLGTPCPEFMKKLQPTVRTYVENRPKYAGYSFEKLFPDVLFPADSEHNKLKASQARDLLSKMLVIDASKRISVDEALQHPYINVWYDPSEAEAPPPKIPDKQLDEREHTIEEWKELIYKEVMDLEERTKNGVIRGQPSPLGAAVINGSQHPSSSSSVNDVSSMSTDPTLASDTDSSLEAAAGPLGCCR

COLO-829 = assay: Antiproliferative activity against human COLO-829 cells assessed reduction in cell viability incubated for 4 days in presence of 4-(2-(1H-indazol-4-yl)-6-((4-(methylsulfonyl)piperazin-1-yl)methyl)thieno[3,2-d]pyrimidin-4-yl)morpholine by celltiter-glo assay; type: functional; conditions: time 4 day; procedure, shortened: as §1
[11] = target: Serine/threonine-protein kinase Nek7 (Homo sapiens, UniProt Q8TDX7); assay: Inhibition of NEK7 (unknown origin)
Sequence of Serine/threonine-protein kinase Nek7 (Q8TDX7 whole entry): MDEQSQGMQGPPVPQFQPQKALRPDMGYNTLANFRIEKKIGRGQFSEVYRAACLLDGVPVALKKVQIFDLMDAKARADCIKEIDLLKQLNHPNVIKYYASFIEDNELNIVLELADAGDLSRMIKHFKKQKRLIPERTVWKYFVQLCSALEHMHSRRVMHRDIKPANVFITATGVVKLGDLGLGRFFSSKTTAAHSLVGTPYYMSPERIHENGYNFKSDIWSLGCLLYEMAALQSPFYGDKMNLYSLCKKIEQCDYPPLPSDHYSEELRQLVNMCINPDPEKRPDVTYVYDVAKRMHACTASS

A-375 = assay: Antitumor activity against human A-375 cells xenografted in mouse assessed as decrease in pS6 level at 5 mg/kg, po administered for 4 days and measured after 2 hrs in presence of 4-(2-(1H-indazol-4-yl)-6-((4-(methylsulfonyl)piperazin-1-yl)methyl)thieno[3,2-d]pyrimidin-4-yl)morpholine; type: functional, organism-based; conditions: time 98.0 hrs
[12] = target: Tyrosine-protein kinase Lyn (Homo sapiens, UniProt P07948); assay: Inhibition of Lyn (unknown origin)
Sequence of Tyrosine-protein kinase Lyn (P07948 whole entry): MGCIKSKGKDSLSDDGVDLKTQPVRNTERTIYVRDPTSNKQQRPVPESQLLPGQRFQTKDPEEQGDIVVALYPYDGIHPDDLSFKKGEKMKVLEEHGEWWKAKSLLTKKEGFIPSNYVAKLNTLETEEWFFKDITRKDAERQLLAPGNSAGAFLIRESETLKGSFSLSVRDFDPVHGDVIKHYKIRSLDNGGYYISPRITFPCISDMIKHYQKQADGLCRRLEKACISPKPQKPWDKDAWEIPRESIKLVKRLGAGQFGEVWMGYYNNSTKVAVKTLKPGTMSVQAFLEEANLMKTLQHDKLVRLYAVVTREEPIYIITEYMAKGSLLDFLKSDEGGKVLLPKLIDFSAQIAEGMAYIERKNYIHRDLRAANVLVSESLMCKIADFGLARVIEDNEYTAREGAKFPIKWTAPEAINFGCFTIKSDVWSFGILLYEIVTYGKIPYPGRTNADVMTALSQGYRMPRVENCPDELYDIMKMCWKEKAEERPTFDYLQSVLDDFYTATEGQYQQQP

[13] = target: Vascular endothelial growth factor receptor 3 (Homo sapiens, UniProt P35916); assay: Inhibition of Flt4 (unknown origin)
HCT-116 = assay: Antitumor activity against human HCT-116 cells harboring KRAS G13D/PIK3CA […]/CTNNB1 S45del/CDKN2A G23fs mutant xenografted in mouse assessed as tumor growth inhibition at 10 mg/kg, po; type: functional; conditions: read-out: TGI
Procedure, shortened: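 Single-agent dose ranging in human tumor xenograft mice at 2.5, 5 or 10 mg/kg oral. Tumor volume was measured by caliper as (L×W×W)/2. %TGI = 100×[1 − AUC(treatment/d)/AUC(vehicle/d)] from the fitted growth curve per dose group, relative to vehicle.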

[14] = target: Serine/threonine-protein kinase Sgk1 (Homo sapiens, UniProt O00141); assay: Inhibition of SGK (unknown origin)
MIA PaCa-2 = assay: Antitumor activity against human MIA PaCa-2 cells harboring KRAS G12C/NOTCH1 L2458V mutant xenografted in mouse assessed as tumor growth inhibition at 5 mg/kg, po; type: functional; conditions: read-out: TGI; procedure, shortened: as §2
888-mel = assay: Inhibition of ERK phosphorylation in human 888-mel cells incubated for 24 hrs by immunoblotting analysis; type: cell-based
[15] = target: Calcium/calmodulin-dependent protein kinase type 1 (Homo sapiens, UniProt Q14012); assay: Inhibition of CaMK1 (unknown origin)
Sequence of Calcium/calmodulin-dependent protein kinase type 1 (Q14012 whole entry): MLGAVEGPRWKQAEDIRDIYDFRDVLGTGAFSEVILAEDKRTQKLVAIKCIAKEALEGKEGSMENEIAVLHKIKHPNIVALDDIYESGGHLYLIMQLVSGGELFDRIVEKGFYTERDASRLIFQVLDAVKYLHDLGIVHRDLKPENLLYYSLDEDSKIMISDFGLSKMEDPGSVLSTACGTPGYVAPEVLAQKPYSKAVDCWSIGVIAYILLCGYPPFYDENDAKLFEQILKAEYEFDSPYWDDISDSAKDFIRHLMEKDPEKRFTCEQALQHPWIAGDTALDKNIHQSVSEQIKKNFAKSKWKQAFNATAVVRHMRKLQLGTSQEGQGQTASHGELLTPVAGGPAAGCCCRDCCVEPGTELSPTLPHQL

A2058 [16] = assay: Antitumor activity against human A2058 cells xenografted in mouse assessed as tumor growth inhibition at 6 mg/kg, po administered once a day for 21 days in presence of 4-(2-(1H-indazol-4-yl)-6-((4-(methylsulfonyl)piperazin-1-yl)methyl)thieno[3,2-d]pyrimidin-4-yl)morpholine; type: functional; conditions: A2058, 504 h, time 21 day, read-out: TGI; procedure, shortened: as §3
SK-OV-3 = assay: Antitumor activity against human SK-OV-3 cells harboring FBXW7 R505L and CDKN2A mutant xenografted in mouse assessed as tumor growth inhibition at 10 mg/kg, po; type: functional; conditions: read-out: TGI; procedure, shortened: as §2

With `O=C(c1ccc(F)c(F)c1Nc1ccc(I)cc1F)N1CC(O)([C@@H]2CCCCN2)C1` [COBIMETINIB] as the molecule, how does the Activity (Hs 294T) read?
Its Activity is 60%.

What about the inhibition in vivo at 2.5 mg/kg (NCI-H460) of the same molecule?
Its inhibition in vivo at 2.5 mg/kg is 32%.

What about the inhibition in vivo at 5 mg/kg (NCI-H520) of the same molecule?
Its inhibition in vivo at 5 mg/kg is 26%.

What about the inhibition in vivo at 15 mg/kg (DLD-1) of the same molecule?
Its inhibition in vivo at 15 mg/kg is 69%.

And the Activity (NCI-H2122)?
The Activity was “inactive”.

What about the Activity (A2058 [1]) of the same molecule?
The Activity was “Active”.

And the IC50 [2]?
Its IC50 is over 10 µM.

And the IC50 [3]?
The IC50 was over 10 µM.

What about the IC50 [4] of the same molecule?
The IC50 was over 10 µM.

And the IC50 [5]?
The IC50 was over 10 µM.

What about the IC50 [6] of the same molecule?
The IC50 was over 10 µM.

And the Activity (MeWo)?
Its Activity is 60%.

And the Activity (A2058 [7])?
Its Activity is “Active”.

What about the IC50 [8] of the same molecule?
The IC50 was over 10 µM.

And the IC50 [9]?
The IC50 was over 10 µM.

What about the IC50 [10] of the same molecule?
Its IC50 is over 10 µM.

What about the Activity (COLO-829) of the same molecule?
The Activity was 60%.

What about the IC50 [11] of the same molecule?
The IC50 was over 10 µM.

What about the Activity (A-375) of the same molecule?
Its Activity is “Active”.

And the IC50 [12]?
The IC50 was over 10 µM.

What about the IC50 [13] of the same molecule?
Its IC50 is over 10 µM.

What about the inhibition in vivo at 10 mg/kg (HCT-116) of the same molecule?
The inhibition in vivo at 10 mg/kg was 84.5%.

And the IC50 [14]?
Its IC50 is over 10 µM.

What about the inhibition in vivo at 5 mg/kg (MIA PaCa-2) of the same molecule?
The inhibition in vivo at 5 mg/kg was 6%.

What about the inhibition (888-mel) of the same molecule?
The inhibition was “Active”.

And the IC50 [15]?
The IC50 was over 10 µM.

And the inhibition in vivo at 6 mg/kg (A2058 [16])?
Its inhibition in vivo at 6 mg/kg is 73%.

What about the inhibition in vivo at 10 mg/kg (SK-OV-3) of the same molecule?
The inhibition in vivo at 10 mg/kg was 63%.
